Source: ChEMBL document CHEMBL1133306, “Discovery of a new class of p38 kinase inhibitors” (Bioorg Med Chem Lett, 2000)

Legend:
[1] = target: T1, Mitogen-activated protein kinase 14 (Homo sapiens, UniProt Q16539); experiment: Inhibitory activity against Mitogen-activated protein kinase p38 alpha 2 (expressed Escherichia coli) at concentration of 500 nM
Outline: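 Activated p38 α2 (0.05 µg/well) phosphorylating myelin basic protein (10 µg/well) in 25 mM HEPES pH 7.4, 20 mM MgCl₂, 150 mM NaCl. Compounds were added from 10% DMSO in water. Reactions were started with 10 µM ATP plus 0.2 µCi [γ-33P]ATP per well, run 35 min at 32 °C, and stopped with HCl. Filter-bound ³³P was counted by scintillation.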

[2] = target: T1, Mitogen-activated protein kinase 14; experiment: Inhibitory activity against Mitogen-activated protein kinase p38 alpha 2 expressed in Escherichia coli.
SW1353 = experiment: Compound was evaluated for its ability to inhibit IL-6 production in SW1353 cells treated with cytokines IL-1 and TNF; assay type: functional, cell-based; conditions: Homo sapiens

T1 sequence (Q16539 whole entry): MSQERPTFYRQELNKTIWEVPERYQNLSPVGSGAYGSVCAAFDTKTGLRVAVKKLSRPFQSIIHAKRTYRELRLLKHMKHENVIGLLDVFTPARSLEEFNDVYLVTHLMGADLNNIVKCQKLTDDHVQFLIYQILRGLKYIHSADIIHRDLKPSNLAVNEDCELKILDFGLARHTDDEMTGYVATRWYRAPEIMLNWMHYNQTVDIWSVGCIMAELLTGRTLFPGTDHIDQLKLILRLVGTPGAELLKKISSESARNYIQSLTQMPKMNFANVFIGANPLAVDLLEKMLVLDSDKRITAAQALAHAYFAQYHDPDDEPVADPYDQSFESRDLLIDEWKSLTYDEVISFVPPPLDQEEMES

| inhibition [1] [%] | IC50 [2] [µM] | Compound | IC50 (SW1353) [µM] |
| --- | --- | --- | --- |
| 74 | 0.19 | CC(C)(C)c1cc(NC(=O)Nc2ccc(F)cc2)no1 |  |
|  | 0.71 | CC(C)(C)c1cc(NC(=O)Nc2cc(Br)cc(Br)c2)no1 |  |
| 39 |  | CC(C)(C)c1cc(NC(=O)Nc2ccc(C(F)(F)F)cc2)no1 |  |
| 9 |  | CC(C)(C)c1cc(NC(=O)Nc2ccc(Cl)cc2C(F)(F)F)no1 |  |
| 54 |  | Cc1cccc(NC(=O)Nc2cc(C(C)(C)C)on2)c1C |  |
| 36 |  | CC(C)(C)c1cc(NC(=O)Nc2ccccc2C(F)(F)F)no1 |  |
| 18 |  | CC(=O)Nc1cccc(NC(=O)Nc2cc(C(C)(C)C)on2)c1 |  |
| 77 | 0.2 | CC(C)(C)c1cc(NC(=O)Nc2ccc(C(F)(F)F)cc2)on1 |  |
| 33 |  | CC(C)(C)c1cc(NC(=O)Nc2ccccc2)no1 |  |
| 14 |  | CC(=O)Nc1ccc(NC(=O)Nc2cc(C(C)(C)C)on2)cc1 |  |

More lines, now with the values behind:

| Compound | inhibition [1] [%] | IC50 [2] [µM] | IC50 (SW1353) [µM] |
| --- | --- | --- | --- |
| CC(C)(C)c1cc(NC(=O)Nc2cccc(Cl)c2Cl)no1 | 88 | 0.058 | 1.2 |
| Cc1c(C(C)C)noc1NC(=O)Nc1cccc(Cl)c1Cl | 34 | 0.92 |  |
| Cc1cc(NC(=O)Nc2cccc(Cl)c2Cl)on1 | 4 |  |  |
| CCCCc1cc(NC(=O)Nc2cccc(Cl)c2Cl)on1 | 33 | 1.1 |  |
| CC(C)(C)c1ccc(NC(=O)Nc2cccc(Cl)c2Cl)s1 | 82 | 0.12 |  |
| CC(C)(C)c1cc(NC(=O)Nc2cccc(Cl)c2Cl)cs1 | 76 | 0.16 |  |
| Cc1cc(F)ccc1-c1cc(N(C(N)=O)c2c(Cl)cccc2Cl)ccc1CO |  | 0.002 |  |
| Cc1cccc(NC(=O)Nc2cc(C(C)(C)C)no2)c1C | 49 |  |  |
| O=C(Nc1cc(C2CCC2)no1)Nc1cccc(Cl)c1Cl | 57 | 0.37 |  |
| CC(C)(C)c1cc(NC(=O)Nc2ccc(Cl)cc2)on1 | 68 | 0.26 |  |
| CC(C)(C)c1cc(NC(=O)Nc2ccc(Cl)c(Cl)c2)on1 | 62 | 0.22 |  |
| CC(=O)Nc1ccc(NC(=O)Nc2cc(C(C)(C)C)no2)cc1 | 20 |  |  |
| CC(=O)Nc1cccc(NC(=O)Nc2cc(C(C)(C)C)no2)c1 | 11 |  |  |
| Cc1c(C(C)(C)C)noc1NC(=O)Nc1cccc(Cl)c1Cl | 18 |  |  |
| CC(C)(C)c1cc(NC(=O)Nc2ccc(F)cc2)on1 | 41 |  |  |
| CC(C)c1cc(NC(=O)Nc2cccc(Cl)c2Cl)on1 | 62 | 0.29 |  |
| CC(C)(C)c1nnc(NC(=O)Nc2cccc(Cl)c2Cl)s1 | 1 |  |  |
| CCC(C)(C)c1cc(NC(=O)Nc2cccc(Cl)c2Cl)on1 | 83 | 0.12 |  |
| O=C(Nc1cc(C23CC4CC(CC(C4)C2)C3)no1)Nc1cccc(Cl)c1Cl | 9 |  |  |
| CC(C)(C)c1cc(NC(=O)Nc2cccc(Cl)c2Cl)on1 | 93 | 0.036 |  |
| CC(C)(C)Cc1cc(NC(=O)Nc2cccc(Cl)c2Cl)on1 | 81 | 0.12 |  |
| CCC(C)(C)c1noc(NC(=O)Nc2cccc(Cl)c2Cl)c1C | 18 |  |  |
